Laboratory results as given in ChEMBL document CHEMBL3865824, “New (E)-1-alkyl-1H-benzo[d]imidazol-2-yl)methylene)indolin-2-ones: Synthesis, in vitro cytotoxicity evaluation and apoptosis inducing studies” (Eur J Med Chem, 2016).
Activity calls are given as the source filed them. The rule behind the calls is not given here.

System: MDA-MB-231
Assay: Induction of apoptosis in human MDA-MB-231 cells assessed as reduction in viable cells at 1 to 4 uM after 24 hrs by phase contrast microscopic analysis
Format: functional, cell-based
In short: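 MDA-MB-231 cells were exposed for 24 h to 1, 2 and 4 μM beside a control. Morphology (shrinkage, deformation, number of viable cells) was examined and photographed by phase contrast microscopy.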

With `CC(C)n1c(/C=C2/C(=O)Nc3ccc(Br)cc32)nc2ccccc21` the Activity was “Active”.
